Results on ten compounds are retold here after ChEMBL document CHEMBL2331225, “Structure-based design, synthesis and evaluation of novel anthra[1,2-d]imidazole-6,11-dione derivatives as telomerase inhibitors and potential for cancer polypharmacology” (Eur J Med Chem, 2013).

For assay [1], the system named is PC-3. Put plainly: Growth inhibition of human PC3 cells after 48 hrs by SRB assay. The assay is classed as functional, cell-based. Conditions: PC-3, 48 h. In short, it runs like this:
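PC-3 cells were seeded in medium with 5% FBS; after 24 h a plate was fixed with 10% TCA as T₀. Vehicle (0.1% DMSO) or compound was given for 48 h, then cells were TCA-fixed, stained with 0.4% SRB in 1% acetic acid, solubilized in 10 mM Trizma base and read at 515 nm. IC₅₀ is the concentration halving the protein increase seen in controls.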
(In general: Sulforhodamine B stains cellular protein and so reports cell mass.)

The target in assay [2] is T1, Telomerase reverse transcriptase (Homo sapiens, UniProt O14746). Nature of the assay: Inhibition of TERT transcriptional activity in human H1299 cells assessed SEAP activity at 100 uM incubated for 24 hrs by SEAP assay. The assay is classed as cell-based. Also on record: scale not given: the % may be the effect or the level left. In short, it runs like this: (§1)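 H1299 stable clones carry the hTERT promoter (−3338 to +1 bp) upstream of SEAP, introduced by electroporation and selected with G418. About 2 × 10³ cells per well were grown 24 h at 37 °C, given fresh medium, then drug for 24 h. Collected media were heated at 65 °C for 10 min, mixed with equal SEAP buffer (2 M diethanolamine, 1 mM MgCl₂, 20 mM L-homoarginine) and p-nitrophenyl phosphate at 12 mM final.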
T1 sequence (O14746 whole entry): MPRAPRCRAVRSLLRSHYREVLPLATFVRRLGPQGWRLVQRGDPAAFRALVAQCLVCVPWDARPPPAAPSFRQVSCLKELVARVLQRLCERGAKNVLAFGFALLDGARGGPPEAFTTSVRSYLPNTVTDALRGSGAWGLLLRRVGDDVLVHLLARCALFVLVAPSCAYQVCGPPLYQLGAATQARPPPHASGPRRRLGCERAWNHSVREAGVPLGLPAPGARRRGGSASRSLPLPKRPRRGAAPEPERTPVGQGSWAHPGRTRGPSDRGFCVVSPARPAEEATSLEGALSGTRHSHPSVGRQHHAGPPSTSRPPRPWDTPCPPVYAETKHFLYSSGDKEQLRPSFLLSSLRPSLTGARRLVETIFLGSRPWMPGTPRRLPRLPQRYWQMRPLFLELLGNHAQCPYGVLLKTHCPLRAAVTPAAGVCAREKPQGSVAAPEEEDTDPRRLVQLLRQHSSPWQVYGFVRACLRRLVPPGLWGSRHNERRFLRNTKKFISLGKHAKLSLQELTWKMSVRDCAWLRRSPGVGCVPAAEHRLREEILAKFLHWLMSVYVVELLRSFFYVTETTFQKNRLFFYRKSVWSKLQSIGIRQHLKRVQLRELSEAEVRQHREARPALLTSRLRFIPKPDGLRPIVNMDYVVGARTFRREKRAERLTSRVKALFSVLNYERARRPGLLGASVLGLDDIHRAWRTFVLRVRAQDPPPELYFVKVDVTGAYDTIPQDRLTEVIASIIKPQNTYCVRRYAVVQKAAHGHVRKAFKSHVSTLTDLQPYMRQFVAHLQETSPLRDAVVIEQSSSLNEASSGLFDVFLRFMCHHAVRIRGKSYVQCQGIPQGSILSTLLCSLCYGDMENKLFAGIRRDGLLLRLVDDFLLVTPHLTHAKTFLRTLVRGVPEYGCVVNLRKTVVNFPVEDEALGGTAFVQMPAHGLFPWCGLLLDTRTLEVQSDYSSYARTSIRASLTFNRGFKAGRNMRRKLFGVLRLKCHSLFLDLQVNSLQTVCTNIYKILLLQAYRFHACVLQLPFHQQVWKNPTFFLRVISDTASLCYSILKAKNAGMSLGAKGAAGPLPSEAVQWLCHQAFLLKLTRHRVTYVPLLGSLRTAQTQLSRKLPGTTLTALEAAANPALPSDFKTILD

Assay [3] has as its target T1, Telomerase reverse transcriptase. Put plainly: Inhibition of TERT transcriptional activity in human H1299 cells assessed SEAP activity at 10 uM incubated for 24 hrs by SEAP assay. The assay is classed as cell-based. Also on record: scale not given: the % may be the effect or the level left. Summed up: as §1
Assay [4] shares this target. Nature of the assay: Inhibition of TERT transcriptional activity in human H1299 cells assessed SEAP activity at 1 uM incubated for 24 hrs by SEAP assay. The class given is cell-based. Further details: scale not given: the % may be the effect or the level left. Summed up:
as §1

A short description of assay [5]: Cytotoxicity against human H1299 cells assessed as cell viability at 100 uM after 48 hrs by MTT assay. Conditions: NCI-H1299, 48 h, read-out: Activity. The assay is classed as functional. In short, it runs like this:
(§2)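 H1299 cells at about 2 × 10³ per well were grown 24 h at 37 °C in 5% CO₂. Compounds were dissolved in DMSO just before use and diluted into complete medium. After 48 h exposure, MTT was added for 4 h at 37 °C, then lysis buffer (20% SDS, 50% DMF) for 16 h at 37 °C. Absorbance was read at 550 nm.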

A short description of assay [6]: Cytotoxicity against human H1299 cells assessed as cell viability at 10 uM after 48 hrs by MTT assay. Conditions: NCI-H1299, 48 h, read-out: Activity. The assay is classed as functional. Summed up:
as §2
Background: Formazan colour is commonly taken as a measure of viable cells.

Assay [7] can be described thus: Cytotoxicity against human H1299 cells assessed as cell viability at 1 uM after 48 hrs by MTT assay. The class given is functional. Conditions: NCI-H1299, 48 h, read-out: Activity. In short, it runs like this:
as §2

Assay [8] has as its target T1, Telomerase reverse transcriptase. Nature of the assay: Inhibition of TERT activity in human H1299 cells homogenates incubated for 5 mins at 100 uM by TRAP assay. The assay is classed as cell-free. Summed up:
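Telomerase-active extracts were prepared from H1299 cells, and lysate protein was measured against BSA standards. Compounds were tested in the TRAP assay, with RNase A-treated extracts as negative controls.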

Activity calls are given as the source filed them. No cut-off for these calls is given here.

With `O=C1c2ccccc2C(=O)c2c1ccc1nc(CNCc3cccc(C(F)(F)F)c3)[nH]c21`, the IC50 in assay [1] is > 30 µM. The Activity in assay [2] is 4%; in assay [3], 89%; in assay [4], 87%. Further, in assay [5], the viability at 100 µM is 32%. Further, the viability at 10 µM in assay [6] is 110%. Further, in assay [7], the viability at 1 µM stood at 114%. Further, the “TERT inhibition (active/not active)” value in assay [8] was “inactive”.
`CN(C)Cc1nc2ccc3c(c2[nH]1)C(=O)c1ccccc1C3=O` showed an IC50 in assay [1] of 8.8 µM. Also, the results for the Activity in assay [2], in assay [3] and in assay [4] were 0%, 45% and 84%, respectively. Further, the viability at 100 µM in assay [5] came out at 0%. In assay [6], the viability at 10 µM came out at 64%. In addition, the viability at 1 µM in assay [7] was determined as 99%. Further, the “TERT inhibition (active/not active)” value in assay [8] was “inactive”.
For `O=C(CCCl)Nc1ccc2c(c1NC(=O)CCCl)C(=O)c1ccccc1C2=O`, the half-maximal inhibitory concentration (IC50) in assay [1] is > 30 µM. Further, the Activity in assay [2] amounted to 0%; in assay [3] it was 13%; in assay [4] it was 87%. Further, the viability at 100 µM in assay [5] was 6%. Moreover, in assay [6], the viability at 10 µM is 34%. Further, the viability at 1 µM in assay [7] came out at 94%. In addition, in assay [8], the “TERT inhibition (active/not active)” value was “inactive”.
On to `O=C1c2ccccc2C(=O)c2c1ccc1nc(CNCc3ccc4c(c3)OCO4)[nH]c21`, for which 22.5 µM corresponded to half-maximal inhibition in assay [1] (IC50). Also, the Activity in assay [2] worked out at 1%; in assay [3], 75%; in assay [4], 75%. In assay [5], the viability at 100 µM stood at 14%. Further, the viability at 10 µM in assay [6] amounted to 103%. Moreover, the viability at 1 µM in assay [7] amounted to 109%. Besides, in assay [8], the “TERT inhibition (active/not active)” value was “inactive”.
In assay [1], `CCCN(C)Cc1nc2ccc3c(c2[nH]1)C(=O)c1ccccc1C3=O` displayed an IC50 of 17.1 µM. Further, the Activity in assay [2] was 0%; in assay [3] it was 34%; in assay [4] it was 96%. Besides, the viability at 100 µM in assay [5] worked out at 0%. Besides, in assay [6], the viability at 10 µM stood at 80%. For the same compound, in assay [7], the viability at 1 µM stood at 93%. Further, the “TERT inhibition (active/not active)” value in assay [8] was “inactive”.
Take `O=C1c2ccccc2C(=O)c2c1ccc1nc(CNCc3ccc(C(F)(F)F)cc3)[nH]c21`: in assay [1], half-maximal inhibition (IC50) was put at 7.6 µM. Also, the Activity was 2% in assay [2], 8% in assay [3] and 52% in assay [4]. The viability at 100 µM in assay [5] came out at 0%. The viability at 10 µM in assay [6] worked out at 11%. For the same compound, the viability at 1 µM in assay [7] worked out at 74%. Further, the “TERT inhibition (active/not active)” value in assay [8] was “inactive”.
Take `O=C1c2ccccc2C(=O)c2c1ccc1nc(CN3CCOCC3)[nH]c21`: half-maximal inhibition in assay [1] (IC50) was put at 12.4 µM. Also, the Activity in assay [2] turned out to be 26%; in assay [3] it was 97%; in assay [4], 102%. For the same compound, the viability at 100 µM in assay [5] turned out to be 13%. Further, in assay [6], the viability at 10 µM is 71%. Besides, the viability at 1 µM in assay [7] stood at 90%. The “TERT inhibition (active/not active)” value in assay [8] was “inactive”.
Turning to `O=C1c2ccccc2C(=O)c2c1ccc1nc(CN3CCSC3)[nH]c21`, half-maximal inhibition in assay [1] (IC50) was put at 12.1 µM. For the same compound, the Activity in assay [2] is 12%; in assay [3] it was 86%; in assay [4], 106%. In addition, the viability at 100 µM in assay [5] turned out to be 5%. Besides, in assay [6], the viability at 10 µM worked out at 76%. The viability at 1 µM in assay [7] came out at 89%. In assay [8], the “TERT inhibition (active/not active)” value was “inactive”.
Consider `O=C1c2ccccc2C(=O)c2c1ccc1nc(CN3CCN(c4ccccc4F)CC3)[nH]c21`, for which, in assay [1], inhibition was half-maximal at 16.7 µM (IC50). Moreover, the Activity in assay [2] amounted to 0%; in assay [3], 78%; in assay [4], 103%. In addition, the viability at 100 µM in assay [5] was 15%. Further, the viability at 10 µM in assay [6] turned out to be 77%. Further, the viability at 1 µM in assay [7] amounted to 88%. Also, the “TERT inhibition (active/not active)” value in assay [8] is “inactive”.
Consider `Nc1ccc2c(c1N)C(=O)c1ccccc1C2=O`, for which the figures for the Activity in assay [2] and in assay [4] were 18% and 99%, respectively. Besides, the viability at 100 µM in assay [5] came to 39%. In addition, the viability at 10 µM in assay [6] amounted to 95%. For the same compound, the viability at 1 µM in assay [7] was 105%. In assay [8], the “TERT inhibition (active/not active)” value is “inactive”.

In general, IC50 refers to the midpoint of a concentration-inhibition curve.
